Experimental data from ChEMBL document CHEMBL4177671, “Selenium-containing analogues of WC-9 are extremely potent inhibitors of Trypanosoma cruzi proliferation” (Bioorg Med Chem, 2017).

What was measured:
Toxoplasma gondii = assay: Antiparasitic activity against tachyzoite stage of Toxoplasma gondii expressing red fluorescent protein infected in gamma-irradiated African green monkey Vero cells by fluorescence assay; assay type: functional; settings: light or radiation study, read-out: ED50 (the source's name)
Procedure, shortened: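 Tachyzoites expressing red fluorescent protein, assayed per an earlier method with published modifications. Plates were read with lids on, bottom read, excitation 544 nm and emission 590 nm. Values are the mean of one experiment carried out in triplicate.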

[1] = Cytotoxicity against African green monkey Vero cells after 3 to 4 days by Alamar Blue dye-based spectrophotometric method; assay type: cell-based; settings: chlorocebus sabaeus, read-out: ED50 (the source's name)
Procedure, shortened: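 Vero cell cytotoxicity was measured by Alamar Blue assay following a previously described method.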

Trypanosoma cruzi = assay: Antitrypanosomal activity against tdTomato red labeled trypomastigote stage of Trypanosoma cruzi infected in gamma-irradiated African green monkey Vero cells after 3 days by fluorescence assay; assay type: functional; settings: light or radiation study, 72 h, read-out: ED50 (the source's name)
Procedure, shortened: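 Vero cells, gamma-irradiated at 2,000 Rads, were seeded at 3.4×10^4 per well in RPMI with 10% FBS and incubated overnight at 35 °C, 7% CO2. They were infected with 3.4×10^5 CL-strain tdTomato trypomastigotes per well for 5 h, then washed. Serial dilutions of 1.56–25 μM were run in quadruplicate, with benznidazole at 0.39–6.25 μM. Fluorescence was read at day 3. ED50 was obtained by non-linear regression.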

[2] = Selectivity index, ratio of ED50 for African green monkey Vero cells to ED50 for Trypanosoma cruzi; assay type: toxicity; settings: Vero cells versus Trypanosoma cruzi, read-out: Ratio ED50
Procedure, shortened: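 Calculated as ED50 for Vero cytotoxicity divided by ED50 for the parasite.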

| Compound | EC50 (Toxoplasma gondii) [µM] | CC50 [1] [µM] | EC50 (Trypanosoma cruzi) [µM] | selectivity ratio [2] |
| --- | --- | --- | --- | --- |
| N#CSCCOc1ccc(Oc2ccccc2)cc1 | 4.8 | 82.6 | 5 | – |
| N#CSCc1cc2cc(Oc3ccccc3)ccc2o1 | – | – | 5.19 | – |
| N#COCCOc1ccc(Oc2ccccc2)cc1 | – | – | > 10 | – |
| N#C[Se]CCOc1ccc(Oc2cccc(F)c2)cc1 | – | 153 | 0.085 | 1800 |
| N#C[Se]CCOc1cccc(Oc2ccccc2F)c1 | – | 140 | 0.126 | 1110 |
| N#C[Se]CCOc1cccc(I)c1 | – | > 62.5 | 5.44 | > 11.5 |
| N#C[Se]CCOc1ccc(Cl)cc1Cl | – | > 62.5 | 1.38 | > 45.3 |
| N#CSCCOc1ccc(Sc2ccccc2)cc1 | 4.58 | > 62.5 | 5.73 | > 10.9 |
| N#C[Se]CCOc1cccc(Oc2ccc(F)cc2)c1 | – | > 125 | 0.099 | > 1260 |
| N#C[Se]CCOc1cccc(Oc2ccccc2)c1 | 2.87 | > 150 | 0.085 | > 1760 |
| N#C[Se]CCOc1ccc(Oc2ccc(F)cc2)cc1 | – | 122 | 0.271 | – |
| CCOP(=O)(OCC)C(CNCCOc1ccccc1)P(=O)(OCC)OCC | – | – | 5.38 | – |
| N#C[Se]CCOc1cccc(Oc2ccc(Cl)cc2)c1 | – | > 125 | 0.114 | > 1100 |
| NC(=O)OCCOc1ccc(Oc2ccccc2)cc1 | – | – | > 10 | – |
| O=P(O)(O)C(CNCCOc1ccccc1)P(=O)(O)O | – | – | 5.69 | – |
| N#CSCC1Cc2cc(Oc3ccccc3)ccc2O1 (stereo not drawn) | > 10 | > 62.5 | 5.99 | > 10.4 |
| O=[N+]([O-])c1ccc(Oc2cccc(Br)c2)cc1 | – | – | > 100 | – |
| N#C[Se]CCOc1ccc(Oc2ccccc2)cc1 | 3.7 | > 100 | 0.109 | > 917 |
| N#C[Se]CCOc1cccc(Oc2cccc(F)c2)c1 | – | > 62.5 | 0.075 | > 833 |
| N#C[Se]CCOc1ccc(I)cc1 | – | > 50 | > 10 | – |
| N#CSCCOc1cccc(Sc2ccccc2)c1 | 3.58 | > 50 | > 10 | – |
| N#C[Se]CC1Cc2cc(Oc3ccccc3)ccc2O1 (racemic) | – | > 125 | 0.083 | > 1500 |
| N#C[Se]CC1Cc2ccc(Oc3ccccc3)cc2O1 (racemic) | – | > 125 | 0.12 | > 1040 |
| N#C[Se]CC1Cc2c(Oc3ccccc3)cccc2O1 (racemic) | – | > 125 | 0.407 | > 307 |
| O=C(Cn1ccnc1[N+](=O)[O-])NCc1ccccc1 [BENZNIDAZOLE] | – | – | 1.5 | – |
